HCV NS3 hel inh: inhibitors of HCV NS3 helicase, primary screen, biochemical, Cy5 molecular beacon fluorescence; Hepatitis C virus NS3 helicase; NS3 helicase DNA unwinding; inhibition, % at 10.9 µM; 290,000 tested, 0.56% active; AID 1800, 2009;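 active means inhibition above the mean of all tested compounds plus 3 SD, set per campaign, cut at about 35% in these data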
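Measured by: Cy5 fluorescence, 0 and 60 min reads / Assay system: NS3 helicase fragment of HCV / Control set: low DMSO, high thioflavine S at 110 µM / Times: 1 h reaction at 25 °C, ATP-initiated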
ZTA counter: ZTA (EBV) inhibition in EBNA-1 counter-screen. inhibition, % at 11 µM. ZTA-DNA binding, fluorescence polarization. AID 2234. 320,000 tested, 0.15% active; in the data active means inhibition above about 33%
Target sequence (P03206 whole entry, looked up): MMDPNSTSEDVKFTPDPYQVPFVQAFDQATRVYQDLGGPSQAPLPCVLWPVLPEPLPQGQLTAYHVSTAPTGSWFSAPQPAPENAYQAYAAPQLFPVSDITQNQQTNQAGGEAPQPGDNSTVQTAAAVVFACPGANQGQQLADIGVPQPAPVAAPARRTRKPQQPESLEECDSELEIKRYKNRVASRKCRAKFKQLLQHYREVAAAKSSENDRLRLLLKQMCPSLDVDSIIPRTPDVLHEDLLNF
EBNA-1 inhibitor: EBNA-1 DNA-binding inhibitors, primary screen, biochemical, fluorescence polarization; inhibition, % at 14.8 µM; 300,000 tested, 0.34% active; AID 1950, 2009; in the data active means inhibition above about 28%
SUMO HTRF inh: inhibitors of in vitro SUMOylation cascade, primary screen, biochemical, HTRF, uHTS. 290,000 tested, 0.36% active. AID 2006, 2009. SUMO-conjugating enzyme UBC9 (Homo sapiens), P63279. inhibition, % at 35 µM. HTRF SUMOylation assay, SAE1/SAE2 + UBC9; in the data active means inhibition above about 50%, passing the limit was not always enough
Target sequence (P63279 whole entry, looked up): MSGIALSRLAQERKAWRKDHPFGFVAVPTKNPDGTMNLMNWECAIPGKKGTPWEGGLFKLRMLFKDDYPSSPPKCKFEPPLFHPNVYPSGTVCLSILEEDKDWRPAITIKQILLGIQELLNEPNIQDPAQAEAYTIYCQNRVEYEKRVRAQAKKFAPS
core dimer inh: inhibitors of HCV core protein dimerization, primary screen, biochemical, TR-FRET, high-throughput; TR-FRET GST/Flag-core106 dimerization, 1536-well; 300,000 tested, 0.33% active; inhibition, % at 5 µM;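 active means inhibition above the mean of all tested compounds plus 3 SD, set per screening campaign, cut at about 45% in these data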
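System: GST-tagged and Flag-tagged HCV core protein residues 1-106 / Input: core106 proteins, GST 13.5 nM and Flag 17 nM / Buffer or medium: KF-containing HEPES buffer, pH 7.45, DTT, CHAPS, BSA / Probe or stimulus: Eu-anti-GST and XL665-anti-Flag labelled anti-tag antibodies / Schedule: 4 h, 22.5 °C incubation / Technique: TR-FRET 671 and 617 nm emission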
NS3 helicase cf: HCV NS3 helicase inhibitors, retest, confirmation, biochemical, Cy5 molecular beacon fluorescence, triplicate | shares compounds with HCV NS3 hel inh | NS3 helicase DNA unwinding | inhibition, % at 10.9 µM | 1,600 tested, 31% active;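 active means inhibition above the mean of all tested compounds plus 3 SD, cutoff set per campaign, cut at about 36% in these data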
DNA FID counter: compounds displacing fluorescent DNA intercalator, artefact control for HCV NS3 helicase inhibitor project, biochemical, FID fluorescence, triplicate. shares compounds with HCV NS3 hel inh. DNA fluorescent intercalator displacement. inhibition, % at 7.9 µM. 1,600 tested, 4% active. AID 1945, 2009; in the data active means inhibition above about 37%;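 further: higher means more displacement of ethidium bromide from the DNA hairpin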
DNA FID DR: compounds displacing fluorescent intercalator from DNA, dose response, counter-screen for HCV NS3 helicase inhibitor project, biochemical, fluorescence. shares compounds with HCV NS3 hel inh. fluorescent intercalator displacement from DNA. IC50, µM. 120 tested, under 10 active. AID 2172, 2009; call rule not given here
Of the large screens only hits and unclear results are named; the others gave an inactive call (follow-up assays come after a bar, where shown). Most compounds without a hit are left out; they make up all but 1.4% or so of the library.

O=C(c1ccco1)[C@@H]1[C@@H]2C(=O)N(c3ccc(F)cc3)C(=O)[C@@H]2C2c3ccccc3C=CN21 (stereo partly drawn)	HCV NS3 hel inh 43 | NS3 helicase cf inactive | DNA FID counter inactive
O=C(O)c1ccc(N/N=C/c2ccc(-c3ccc(Cl)cc3Cl)o2)cc1	HCV NS3 hel inh 36 | NS3 helicase cf 53 | DNA FID counter inactive
C=CCN(CC=C)Cc1c(O)ccc2c(=O)c(-c3ccccc3)coc12	none
CCCOc1ccc(C2C(C(=O)c3ccc(C)o3)=C(O)C(=O)N2Cc2ccco2)cc1OCC (stereo not drawn)	HCV NS3 hel inh 37 | NS3 helicase cf 55 | DNA FID counter inactive | DNA FID DR inactive
NC(=O)c1ccc(NC(=O)COc2ccc(-n3cnnn3)cc2)cc1	none (no result: HCV NS3 hel inh, EBNA-1 inhibitor, SUMO HTRF inh, core dimer inh)
CC(=O)Nc1ccc(S(=O)(=O)NCC2CCC(C(=O)NC3CCCCCC3)CC2)cc1 (stereo not drawn)	none
O=C(COc1ccccc1)N/N=C/c1ccc([N+](=O)[O-])o1	HCV NS3 hel inh 41 | NS3 helicase cf inactive | DNA FID counter inactive
Cc1cc(C)n2nc(SCc3ccccc3)nc2n1	none
CC1C/C(=C/c2ccco2)C(=O)/C(=C/c2ccco2)C1 (stereo not drawn)	none
O=C1/C(=C/c2ccco2)SC(=S)N1C1CCS(=O)(=O)C1 (stereo not drawn)	HCV NS3 hel inh 38, SUMO HTRF inh 61 | NS3 helicase cf inactive | DNA FID counter inactive
Cc1c(C(=O)O)cccc1-c1ccc(/C=N/Nc2ccc(Br)cc2)o1	HCV NS3 hel inh 44 | NS3 helicase cf 38 | DNA FID counter inactive
COCCn1c(-c2ccc(Br)cc2)nc2oc3cc(OC)ccc3c(=O)c2c1=O	none
N=c1c(S(=O)(=O)c2ccccc2)cc2c(=O)n3ccccc3nc2n1Cc1ccco1	HCV NS3 hel inh 37, SUMO HTRF inh 50, core dimer inh 87 | NS3 helicase cf inactive | DNA FID counter inactive
COc1ccc(NC(=O)Cn2c(=O)oc3ccccc32)cc1	none
Cc1cccc(-c2noc(CCCC(=O)Nc3ccc(C(N)=O)cc3)n2)c1	none
Cc1nn(CCc2nc(-c3ccco3)cs2)c2[nH]c(=O)cc(C(F)(F)F)c12	HCV NS3 hel inh 46 | NS3 helicase cf 72 | DNA FID counter inactive
Cc1c(C(=O)O)cccc1-c1ccc(/C=N/n2cnnc2)o1	none
O=C(C1=C(O)C(=O)N(c2ncccn2)C1c1ccc(Cl)cc1)c1ccco1 (stereo not drawn)	HCV NS3 hel inh 43 | NS3 helicase cf inactive | DNA FID counter inactive
CNc1c(NC(=O)C2CCC(C)CC2)c(=O)oc2ccccc12 (stereo not drawn)	none
COc1ccc(C(=O)NCCS(=O)(=O)N(C)C2CCCCC2)cc1	none (no result: HCV NS3 hel inh, SUMO HTRF inh)
COc1ccc(NC(=O)c2ccc(NC3=NC4CS(=O)(=O)CC4S3)cc2)cc1 (stereo not drawn)	HCV NS3 hel inh 47 | NS3 helicase cf inactive | DNA FID counter inactive
O=C1ON=C(c2ccccc2)/C1=C/c1ccc(O)c(O)c1	HCV NS3 hel inh 46 | NS3 helicase cf inactive | DNA FID counter inactive
CCCn1c(N)c(C(=O)CSc2n[nH]c(-c3ccc(C)cc3)n2)c(=O)[nH]c1=O	none (no result: HCV NS3 hel inh, SUMO HTRF inh)
O=C1/C(=C/c2cccs2)CCC/C1=C\c1cccs1	HCV NS3 hel inh 72 | NS3 helicase cf inactive | DNA FID counter inactive
CCCCCC/C(C)=C1/SC(=S)NC1=O	HCV NS3 hel inh 40 | NS3 helicase cf inactive | DNA FID counter inactive
O=C(Nc1cccc(-n2cnnn2)c1)c1ccccc1Br	HCV NS3 hel inh 53 | NS3 helicase cf inactive | DNA FID counter inactive
COc1cccc(-n2c(SCc3cc(=O)oc4cc(O)c(O)cc34)nc3ccccc3c2=O)c1	HCV NS3 hel inh 86, SUMO HTRF inh 79 | NS3 helicase cf 134 | DNA FID counter inactive | DNA FID DR inactive
O=C1C(=O)N(Cc2ccco2)C(c2cccc(Cl)c2)/C1=C(\O)c1ccc2c(c1)OCCO2 (stereo not drawn)	HCV NS3 hel inh 47 | NS3 helicase cf 83 | DNA FID counter inactive | DNA FID DR inactive
CCOP(=O)(c1ccccc1)C(O)c1ccc([N+](=O)[O-])cc1 (stereo not drawn)	none
CC(=O)NCCc1nc2cc(NS(=O)(=O)c3ccc(Cl)cc3)ccc2n1C	HCV NS3 hel inh 37 | NS3 helicase cf inactive | DNA FID counter inactive
CC(C)(C)OC(=O)N1CCC(CNC(=O)c2ccc(F)cc2F)CC1	HCV NS3 hel inh 41 | NS3 helicase cf inactive | DNA FID counter inactive
COc1ccc(S(=O)(=O)N2CCOCC2)cc1NC(=O)c1ccc2c(c1)OCCO2	none
CCOc1ccc(NC(=O)CN(C)C(=O)c2ccc(-c3ccc(C(C)=O)cc3)o2)cc1OCC	none (no result: HCV NS3 hel inh, SUMO HTRF inh)
O=C(Nc1ccc2c(c1)C(=O)OC2)c1ccccc1Cl	none
O=S(=O)(NCCN1CCOCC1)c1cc(Cl)c(Cl)cc1Cl	none
O=C1N=C(N2CCC(Cc3ccccc3)CC2)S/C1=C/c1cn[nH]c1-c1ccccc1	none
CC(=O)NCCc1nc2cc(NS(=O)(=O)c3ccccc3)ccc2n1C	none
O=C(O)c1ccc(N/N=C/c2ccc(-c3cc(Cl)ccc3Cl)o2)cc1	HCV NS3 hel inh 40 | NS3 helicase cf 62 | DNA FID counter inactive
COc1cc(NC(=O)C2CCCN2S(=O)(=O)c2ccc3c(c2)CC(C)N3C(C)=O)cc(OC)c1 (stereo not drawn)	none
O=C(O)CC(c1cccc2ccccc12)n1cccc1 (stereo not drawn)	HCV NS3 hel inh 67 | NS3 helicase cf inactive | DNA FID counter inactive
O=C(O)c1ccccc1-c1ccccc1C(=O)NNc1ccc([N+](=O)[O-])cc1	HCV NS3 hel inh 38 | NS3 helicase cf inactive | DNA FID counter inactive
O=C(CSc1nnc(-c2ccco2)n1Cc1ccccc1)c1ccc(F)cc1	HCV NS3 hel inh 39 | NS3 helicase cf 74 | DNA FID counter inactive

Screening results (PubChem)
